Reference: ChEMBL document CHEMBL5247575 (J Med Chem, 2018)

Key:
[1] = tested on: Acinetobacter baumannii; experiment: Synergistic antibacterial activity against ADC deleted Acinetobacter baumannii transfected with pWH1266 OXA-23 assessed as cefepime MIC at 4 ug/ml by broth microdilution method; format: functional; details: dose 4 µg/ml
[2] = tested on: Klebsiella pneumoniae; experiment: Synergistic antibacterial activity against Klebsiella pneumoniae 935/1884 producing KPC-3 assessed as meropenem MIC at 4 ug/ml by broth microdilution method; format: functional; details: dose 4 µg/ml
[3] = tested on: Acinetobacter baumannii; experiment: Synergistic antibacterial activity against Acinetobacter baumannii PR323 producing OXA-24/40 assessed as cefepime MIC at 4 ug/ml by broth microdilution method; format: functional; details: dose 4 µg/ml
[4] = tested on: Klebsiella pneumoniae; experiment: Synergistic antibacterial activity against Klebsiella pneumoniae 729/1679 producing KPC-3 assessed as meropenem MIC at 4 ug/ml by broth microdilution method; format: functional; details: dose 4 µg/ml
Outline: (§1)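 Broth microdilution per CLSI guidelines, using custom frozen panels. […] Each partner drug was also tested alone. MICs were run in triplicate and the modal value is reported.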

[5] = tested on: Bacteria; experiment: Inhibition of bacteria ADC-7 assessed as half life using nitrocefin as substrate
[6] = tested on: Klebsiella pneumoniae; experiment: Synergistic antibacterial activity against Klebsiella pneumoniae CAV 1636 producing OXA-181 assessed as cefepime MIC at 4 ug/ml by broth microdilution method; format: functional; details: dose 4 µg/ml
[7] = tested on: Pseudomonas aeruginosa; experiment: Synergistic antibacterial activity against Pseudomonas aeruginosa 839 assessed as cefepime MIC at 4 ug/ml by broth microdilution method; format: functional; details: dose 4 µg/ml
[8] = tested on: Acinetobacter baumannii; experiment: Synergistic antibacterial activity against Acinetobacter baumannii PR408 producing OXA-24/40 assessed as cefepime MIC at 4 ug/ml by broth microdilution method; format: functional; details: dose 4 µg/ml
[9] = tested on: Klebsiella pneumoniae; experiment: Synergistic antibacterial activity against Klebsiella pneumoniae 11978 producing OXA-48 assessed as meropenem MIC at 4 ug/ml by broth microdilution method; format: functional; details: dose 4 µg/ml; outline: as §1
[10] = tested on: Bacteria; experiment: Inhibition of bacteria ADC-7 assessed as Koff rate using nitrocefin as substrate incubated for 30 mins
[11] = tested on: Acinetobacter baumannii; experiment: Synergistic antibacterial activity against Acinetobacter baumannii PR448 producing OXA-23 assessed as meropenem MIC at 4 ug/ml by broth microdilution method; format: functional; details: dose 4 µg/ml
[12] = tested on: Escherichia coli; experiment: Synergistic antibacterial activity against Escherichia coli DH10B transfected with pBR322-catI-KPC-2 assessed as meropenem MIC at 4 ug/ml by broth microdilution method; format: functional; details: dose 4 µg/ml; outline: as §1
[13] = tested on: Klebsiella pneumoniae; experiment: Synergistic antibacterial activity against Klebsiella pneumoniae NY BS producing OXA-232 assessed as meropenem MIC at 4 ug/ml by broth microdilution method; format: functional; details: dose 4 µg/ml
[14] = tested on: Acinetobacter baumannii; experiment: Synergistic antibacterial activity against Acinetobacter baumannii PR359 producing OXA-23 assessed as meropenem MIC at 4 ug/ml by broth microdilution method; format: functional; details: dose 4 µg/ml
[15] = tested on: Acinetobacter baumannii; experiment: Synergistic antibacterial activity against Acinetobacter baumannii PR476 producing OXA-24/40 assessed as cefepime MIC at 4 ug/ml by broth microdilution method; format: functional; details: dose 4 µg/ml
[16] = tested on: Pseudomonas aeruginosa; experiment: Antibacterial activity against Pseudomonas aeruginosa CL232 by broth microdilution method; format: functional
[17] = tested on: Acinetobacter baumannii; experiment: Synergistic antibacterial activity against Acinetobacter baumannii PR408 producing OXA-24/40 assessed as meropenem MIC at 4 ug/ml by broth microdilution method; format: functional; details: dose 4 µg/ml
[18] = tested on: Acinetobacter baumannii; experiment: Synergistic antibacterial activity against Acinetobacter baumannii PR363 producing OXA-23 assessed as meropenem MIC at 4 ug/ml by broth microdilution method; format: functional; details: dose 4 µg/ml
[19] = tested on: Klebsiella pneumoniae; experiment: Synergistic antibacterial activity against Klebsiella pneumoniae 660/1568 producing KPC-3 assessed as meropenem MIC at 4 ug/ml by broth microdilution method; format: functional; details: dose 4 µg/ml; outline: as §1
[20] = tested on: Escherichia coli; experiment: Synergistic antibacterial activity against Escherichia coli DH10B transfected with pBC SK (-) PDC-3 assessed as cefepime MIC at 8 ug/ml by broth microdilution method; format: functional; details: dose 8 µg/ml; outline: as §1
[21] = tested on: Acinetobacter baumannii; experiment: Synergistic antibacterial activity against Acinetobacter baumannii PR323 producing OXA-24/40 assessed as meropenem MIC at 8 ug/ml by broth microdilution method; format: functional; details: dose 8 µg/ml
[22] = tested on: Klebsiella pneumoniae; experiment: Synergistic antibacterial activity against Klebsiella pneumoniae 977/1916 producing KPC-3 assessed as cefepime MIC at 8 ug/ml by broth microdilution method; format: functional; details: dose 8 µg/ml
[23] = tested on: Klebsiella pneumoniae; experiment: Synergistic antibacterial activity against Klebsiella pneumoniae NY BS producing OXA-232 assessed as meropenem MIC at 8 ug/ml by broth microdilution method; format: functional; details: dose 8 µg/ml
[24] = tested on: Klebsiella pneumoniae; experiment: Synergistic antibacterial activity against Klebsiella pneumoniae 660/1568 producing KPC-3 assessed as meropenem MIC at 8 ug/ml by broth microdilution method; format: functional; details: dose 8 µg/ml; outline: as §1
[25] = tested on: Escherichia coli; experiment: Synergistic antibacterial activity against Escherichia coli DH10B transfected with pBC SK (-) KPC-3 assessed as cefepime MIC at 8 ug/ml by broth microdilution method; format: functional; details: dose 8 µg/ml
[26] = tested on: Escherichia coli; experiment: Synergistic antibacterial activity against Escherichia coli DH10B assessed as meropenem MIC at 8 ug/ml by broth microdilution method; format: functional; details: dose 8 µg/ml
[27] = tested on: Acinetobacter baumannii; experiment: Synergistic antibacterial activity against Acinetobacter baumannii PR476 producing OXA-24/40 assessed as meropenem MIC at 8 ug/ml by broth microdilution method; format: functional; details: dose 8 µg/ml
[28] = tested on: Acinetobacter baumannii; experiment: Synergistic antibacterial activity against Acinetobacter baumannii PR381 producing OXA-24/40 assessed as meropenem MIC at 8 ug/ml by broth microdilution method; format: functional; details: dose 8 µg/ml
[29] = tested on: Klebsiella pneumoniae; experiment: Synergistic antibacterial activity against Klebsiella pneumoniae 440/1360 producing KPC-2 assessed as cefepime MIC at 8 ug/ml by broth microdilution method; format: functional; details: dose 8 µg/ml; outline: as §1
[30] = tested on: Klebsiella pneumoniae; experiment: Synergistic antibacterial activity against Klebsiella pneumoniae 11978 producing OXA-48 assessed as cefepime MIC at 8 ug/ml by broth microdilution method; format: functional; details: dose 8 µg/ml; outline: as §1
[31] = tested on: Klebsiella pneumoniae; experiment: Synergistic antibacterial activity against Klebsiella pneumoniae CAV 1543 producing OXA-48 assessed as cefepime MIC at 8 ug/ml by broth microdilution method; format: functional; details: dose 8 µg/ml
[32] = tested on: Acinetobacter baumannii; experiment: Synergistic antibacterial activity against Acinetobacter baumannii PR408 producing OXA-24/40 assessed as meropenem MIC at 8 ug/ml by broth microdilution method; format: functional; details: dose 8 µg/ml
[33] = tested on: Acinetobacter baumannii; experiment: Synergistic antibacterial activity against Acinetobacter baumannii PR474 producing OXA-23/24/40 assessed as meropenem MIC at 8 ug/ml by broth microdilution method; format: functional; details: dose 8 µg/ml
[34] = tested on: Klebsiella pneumoniae; experiment: Synergistic antibacterial activity against Klebsiella pneumoniae 1315/2198 producing KPC-3 assessed as cefepime MIC at 8 ug/ml by broth microdilution method; format: functional; details: dose 8 µg/ml; outline: as §1
[35] = tested on: Klebsiella pneumoniae; experiment: Synergistic antibacterial activity against Klebsiella pneumoniae 1354/2241 producing KPC-3 assessed as cefepime MIC at 8 ug/ml by broth microdilution method; format: functional; details: dose 8 µg/ml; outline: as §1
[36] = tested on: Klebsiella pneumoniae; experiment: Synergistic antibacterial activity against Klebsiella pneumoniae 776/1742 producing KPC-2 assessed as cefepime MIC at 8 ug/ml by broth microdilution method; format: functional; details: dose 8 µg/ml
[37] = tested on: Acinetobacter baumannii; experiment: Synergistic antibacterial activity against Acinetobacter baumannii PR319 producing OXA-23/24/40 assessed as cefepime MIC at 8 ug/ml by broth microdilution method; format: functional; details: dose 8 µg/ml
[38] = tested on: Klebsiella pneumoniae; experiment: Synergistic antibacterial activity against Klebsiella pneumoniae 935/1884 producing KPC-3 assessed as meropenem MIC at 8 ug/ml by broth microdilution method; format: functional; details: dose 8 µg/ml
[39] = tested on: Acinetobacter baumannii; experiment: Synergistic antibacterial activity against ADC deleted Acinetobacter baumannii transfected with pWH1266 producing OXA-24/40 assessed as meropenem MIC at 8 ug/ml by broth microdilution method; format: functional; details: dose 8 µg/ml

SMILES	MIC [1] [µg/mL]	MIC [2] [µg/mL]	MIC [3] [µg/mL]	MIC [4] [µg/mL]	T1/2 [5] [min]	MIC [6] [µg/mL]	MIC [7] [µg/mL]	MIC [8] [µg/mL]	MIC [9] [µg/mL]	K [10]	MIC [11] [µg/mL]	MIC [12] [µg/mL]	MIC [13] [µg/mL]	MIC [14] [µg/mL]	MIC [15] [µg/mL]	MIC [16] [µg/mL]	MIC [17] [µg/mL]	MIC [18] [µg/mL]	MIC [19] [µg/mL]	MIC [20] [µg/mL]	other results
O.O=C(NC1CCNCC1)[C@@H]1CC[C@@H]2CN1C(=O)N2OS(=O)(=O)O [RELEBACTAM]	> 16	≤ 0.12	> 16	≤ 0.12	39	4	4	16	> 16	3 10^-4/s	> 16	≤ 0.12	> 16	> 16	2	> 16	> 16	> 16	≤ 0.12	–	–
NC(=O)[C@@H]1CC[C@@H]2CN1C(=O)N2OS(=O)(=O)[O-].[Na+] [AVIBACTAM SODIUM]	–	≤ 0.12	> 16	≤ 0.12	33	0.5	4	> 16	1	3.5 10^-4/s	> 16	≤ 0.12	0.5	> 16	2	> 16	> 16	> 16	≤ 0.12	–	–
O=C(NNC(=O)[C@@H]1CC[C@@H]2CN1C(=O)N2OS(=O)(=O)O)[C@@H]1CCCNC1 [ZIDEBACTAM]	16	≤ 0.12	4	≤ 0.12	11	≤ 0.12	2	8	≤ 0.12	1.1 10^-3/s	> 16	≤ 0.12	≤ 0.12	> 16	1	–	> 16	> 16	≤ 0.12	≤ 0.12	MIC [21]: > 16 µg/mL; MIC [22]: ≤ 0.12 µg/mL; MIC [23]: ≤ 0.12 µg/mL; MIC [24]: ≤ 0.12 µg/mL; MIC [25]: ≤ 0.12 µg/mL; MIC [26]: ≤ 0.12 µg/mL; MIC [27]: 0.25 µg/mL; MIC [28]: > 16 µg/mL; MIC [29]: ≤ 0.12 µg/mL; MIC [30]: ≤ 0.12 µg/mL; MIC [31]: ≤ 0.12 µg/mL; MIC [32]: > 16 µg/mL; MIC [33]: > 16 µg/mL; MIC [34]: ≤ 0.12 µg/mL; MIC [35]: ≤ 0.12 µg/mL; MIC [36]: ≤ 0.12 µg/mL; MIC [37]: > 16 µg/mL; MIC [38]: ≤ 0.12 µg/mL; MIC [39]: > 16 µg/mL
O=C(NNC(=O)[C@@H]1CC[C@@H]2CN1C(=O)N2OS(=O)(=O)O)[C@@H]1CCNC1	16	≤ 0.12	4	0.25	13	≤ 0.12	≤ 0.12	16	–	9 10^-4/s	> 16	≤ 0.12	≤ 0.12	> 16	1	–	> 16	> 16	≤ 0.12	≤ 0.12	MIC [21]: > 16 µg/mL; MIC [22]: ≤ 0.12 µg/mL; MIC [23]: ≤ 0.12 µg/mL; MIC [24]: ≤ 0.12 µg/mL; MIC [25]: ≤ 0.12 µg/mL; MIC [26]: ≤ 0.12 µg/mL; MIC [27]: 0.25 µg/mL; MIC [28]: > 16 µg/mL; MIC [29]: ≤ 0.12 µg/mL; MIC [30]: ≤ 0.12 µg/mL; MIC [31]: ≤ 0.12 µg/mL; MIC [32]: > 16 µg/mL; MIC [33]: > 16 µg/mL; MIC [34]: ≤ 0.12 µg/mL; MIC [35]: ≤ 0.12 µg/mL; MIC [36]: ≤ 0.12 µg/mL; MIC [37]: > 16 µg/mL; MIC [38]: ≤ 0.12 µg/mL; MIC [39]: > 16 µg/mL
N#C[C@@H]1CC[C@@H]2CN1C(=O)N2OS(=O)(=O)[O-].[Na+]	2	≤ 0.12	> 16	≤ 0.12	12	0.5	8	8	≤ 0.12	1 10^-3/s	2	≤ 0.12	0.25	4	2	> 16	> 16	4	≤ 0.12	≤ 0.12	MIC [21]: 16 µg/mL; MIC [22]: ≤ 0.12 µg/mL; MIC [23]: ≤ 0.12 µg/mL; MIC [24]: ≤ 0.12 µg/mL; MIC [25]: ≤ 0.12 µg/mL; MIC [26]: ≤ 0.12 µg/mL; MIC [27]: 0.25 µg/mL; MIC [28]: > 16 µg/mL; MIC [29]: 0.25 µg/mL; MIC [30]: 0.5 µg/mL; MIC [31]: 0.25 µg/mL; MIC [32]: > 16 µg/mL; MIC [33]: 16 µg/mL; MIC [34]: 0.25 µg/mL; MIC [35]: ≤ 0.12 µg/mL; MIC [36]: 1 µg/mL; MIC [37]: > 16 µg/mL; MIC [38]: ≤ 0.12 µg/mL; MIC [39]: > 16 µg/mL
